# Assay results from ChEMBL document CHEMBL3421541, “Benzaldehyde Schiff bases regulation to the metabolism, hemolysis, and virulence genes expression in vitro and their structure-microbicidal activity relationship” (2015).
# The source made the active and inactive calls.
# Experiments:
# [1] = system: Escherichia coli; experiment: Antibacterial activity against Escherichia coli assessed as growth inhibition at 100 umol/L after 8 hrs by ELISA plate reader analysis relative to control; format: functional; conditions: read-out: GI
# Summary of the method: (§1)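 Bacteria were seeded at 1×10^5 CFU/mL in LB, and compound was added to 100 µmol/L final. Compounds came from DMSO stock, with DMSO ≤1% (v/v) final. Cultures were shaken at 37 °C for 8 h and read at OD450. Inhibition % = (OD vehicle control − OD sample)/OD vehicle control × 100. Values are the mean of three independent experiments.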
# [2] = system: Bacillus subtilis; experiment: Antibacterial activity against Bacillus subtilis assessed as growth inhibition at 100 umol/L after 8 hrs by ELISA plate reader analysis relative to control; format: functional; conditions: read-out: GI; summary of the method: as §1
# [3] = system: Staphylococcus aureus; experiment: Antibacterial activity against Staphylococcus aureus assessed as growth inhibition at 100 umol/L after 8 hrs by ELISA plate reader analysis relative to control; format: functional; conditions: read-out: GI; summary of the method: as §1
# [4] = system: Staphylococcus aureus; experiment: Antibacterial activity against Staphylococcus aureus assessed as lowest concentration required to reduce growth by 1% after 8 hrs by ELISA plate reader analysis relative to control; format: functional
# Summary of the method: (§2)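 MBC was found by broth microdilution. Inocula of 1×10^5 CFU/mL in LB were shaken at 37 °C with a series of compound concentrations, then read at OD450. MBC was defined as the lowest concentration reducing growth by 1% versus the inoculum control. Three independent experiments were run.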
# [5] = system: Staphylococcus aureus; experiment: Upregulation of hla gene expression in Staphylococcus aureus at 50 umol/L after 8 hrs by real-time RT-PCR analysis relative to control; format: functional, organism-based
# Summary of the method: (§3)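 S. aureus ATCC 25923 at 2×10^7 CFU/mL in LB was exposed to 50 µmol/L compound, or LB alone, for 8 h at 37 °C. Total RNA was analysed by TaqMan real-time RT-PCR or semi-quantitative RT-PCR, normalised to gyrB. Fold change is versus time-matched medium-only cultures, with data pooled from three experiments.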
# [6] = system: Staphylococcus aureus; experiment: Upregulation of hla gene expression in Staphylococcus aureus at 50 umol/L after 8 hrs by semi-quantitative RT-PCR analysis relative to control; format: functional, organism-based; summary of the method: as §3
# [7] = system: Staphylococcus aureus; experiment: Upregulation of sbi gene expression in Staphylococcus aureus at 50 umol/L after 8 hrs by real-time RT-PCR analysis relative to control; format: functional, organism-based; summary of the method: as §3
# [8] = system: Staphylococcus aureus; experiment: Upregulation of sbi gene expression in Staphylococcus aureus at 50 umol/L after 8 hrs by semi-quantitative RT-PCR analysis relative to control; format: functional, organism-based; summary of the method: as §3
# [9] = system: Staphylococcus aureus; experiment: Downregulation of mecA gene expression in Staphylococcus aureus at 50 umol/L after 8 hrs by real-time RT-PCR analysis relative to control; format: functional; summary of the method: as §3
# [10] = system: Staphylococcus aureus; experiment: Downregulation of mecA gene expression in Staphylococcus aureus at 50 umol/L after 8 hrs by semi-quantitative RT-PCR analysis relative to control; format: functional; summary of the method: as §3
# [11] = system: Staphylococcus aureus; experiment: Downregulation of saeR gene expression in Staphylococcus aureus at 50 umol/L after 8 hrs by real-time RT-PCR analysis relative to control; format: functional, organism-based; summary of the method: as §3
# [12] = system: Staphylococcus aureus; experiment: Downregulation of saeR gene expression in Staphylococcus aureus at 50 umol/L after 8 hrs by semi-quantitative RT-PCR analysis relative to control; format: functional, organism-based; summary of the method: as §3
# [13] = system: Bacillus subtilis; experiment: Antibacterial activity against Bacillus subtilis assessed as lowest concentration required to reduce growth by 1% after 8 hrs by ELISA plate reader analysis relative to control; format: functional; summary of the method: as §2
# [14] = system: Bacillus subtilis; experiment: Downregulation of yqhC gene expression in Bacillus subtilis at 50 umol/L after 8 hrs by real-time RT-PCR analysis relative to control; format: functional, organism-based
# Summary of the method: as §3, with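 “B. subtilis” for “S. aureus”, “6051” for “25923”, “16sRNA.” for “gyrB.”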
# [15] = system: Bacillus subtilis; experiment: Downregulation of yqhC gene expression in Bacillus subtilis at 50 umol/L after 8 hrs by semi-quantitative RT-PCR analysis relative to control; format: functional, organism-based
# Summary of the method: as §3, with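 “B. subtilis” for “S. aureus”, “6051” for “25923”, “16sRNA.” for “gyrB.”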
# [16] = system: Bacillus subtilis; experiment: Downregulation of yhdP gene expression in Bacillus subtilis at 50 umol/L after 8 hrs by real-time RT-PCR analysis relative to control; format: functional, organism-based
# Summary of the method: as §3, with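 “B. subtilis” for “S. aureus”, “6051” for “25923”, “16sRNA.” for “gyrB.”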
# [17] = system: Bacillus subtilis; experiment: Downregulation of yhdP gene expression in Bacillus subtilis at 50 umol/L after 8 hrs by semi-quantitative RT-PCR analysis relative to control; format: functional, organism-based
# Summary of the method: as §3, with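 “B. subtilis” for “S. aureus”, “6051” for “25923”, “16sRNA.” for “gyrB.”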
# [18] = system: Bacillus subtilis; experiment: Downregulation of yhdT gene expression in Bacillus subtilis at 50 umol/L after 8 hrs by real-time RT-PCR analysis relative to control; format: functional, organism-based
# Summary of the method: as §3, with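 “B. subtilis” for “S. aureus”, “6051” for “25923”, “16sRNA.” for “gyrB.”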
# [19] = system: Bacillus subtilis; experiment: Downregulation of yhdT gene expression in Bacillus subtilis at 50 umol/L after 8 hrs by semi-quantitative RT-PCR analysis relative to control; format: functional, organism-based
# Summary of the method: as §3, with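 “B. subtilis” for “S. aureus”, “6051” for “25923”, “16sRNA.” for “gyrB.”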
# [20] = system: Bacillus subtilis; experiment: Downregulation of yqhB gene expression in Bacillus subtilis at 50 umol/L after 8 hrs by real-time RT-PCR analysis relative to control; format: functional, organism-based
# Summary of the method: as §3, with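 “B. subtilis” for “S. aureus”, “6051” for “25923”, “16sRNA.” for “gyrB.”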
# [21] = system: Bacillus subtilis; experiment: Downregulation of yqhB gene expression in Bacillus subtilis at 50 umol/L after 8 hrs by semi-quantitative RT-PCR analysis relative to control; format: functional, organism-based
# Summary of the method: as §3, with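 “B. subtilis” for “S. aureus”, “6051” for “25923”, “16sRNA.” for “gyrB.”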
# [22] = system: Bacillus subtilis; experiment: Downregulation of yugS gene expression in Bacillus subtilis at 50 umol/L after 8 hrs by real-time RT-PCR analysis relative to control; format: functional, organism-based
# Summary of the method: as §3, with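 “B. subtilis” for “S. aureus”, “6051” for “25923”, “16sRNA.” for “gyrB.”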
# [23] = system: Bacillus subtilis; experiment: Downregulation of yugS gene expression in Bacillus subtilis at 50 umol/L after 8 hrs by semi-quantitative RT-PCR analysis relative to control; format: functional, organism-based
# Summary of the method: as §3, with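 “B. subtilis” for “S. aureus”, “6051” for “25923”, “16sRNA.” for “gyrB.”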
# [24] = system: Escherichia coli; experiment: Antibacterial activity against Escherichia coli assessed as lowest concentration required to reduce growth by 1% after 8 hrs by ELISA plate reader analysis relative to control; format: functional; summary of the method: as §2
# [25] = system: Escherichia coli; experiment: Downregulation of cysB gene expression in Escherichia coli at 50 umol/L after 8 hrs by real-time RT-PCR analysis relative to control; format: functional, organism-based
# Summary of the method: (§4)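 E. coli at 2×10^7 CFU/mL in LB was exposed to 50 µmol/L compound, or LB alone, for 8 h at 37 °C. Total RNA was then analysed by TaqMan real-time RT-PCR or semi-quantitative RT-PCR. Transcripts were normalised to gapA. Fold change is relative to time-matched medium-only cultures.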
# [26] = system: Escherichia coli; experiment: Downregulation of cysB gene expression in Escherichia coli at 50 umol/L after 8 hrs by semi-quantitative RT-PCR analysis relative to control; format: functional, organism-based; summary of the method: as §4
# [27] = system: Escherichia coli; experiment: Downregulation of acrA gene expression in Escherichia coli at 50 umol/L after 8 hrs by real-time RT-PCR analysis relative to control; format: functional, organism-based; summary of the method: as §4
# [28] = system: Escherichia coli; experiment: Downregulation of acrA gene expression in Escherichia coli at 50 umol/L after 8 hrs by semi-quantitative RT-PCR analysis relative to control; format: functional, organism-based; summary of the method: as §4
# [29] = system: Escherichia coli; experiment: Downregulation of tsh gene expression in Escherichia coli at 50 umol/L after 8 hrs by real-time RT-PCR analysis relative to control; format: functional, organism-based; summary of the method: as §4
# [30] = system: Escherichia coli; experiment: Downregulation of IroD gene expression in Escherichia coli at 50 umol/L after 8 hrs by real-time RT-PCR analysis relative to control; format: functional, organism-based; summary of the method: as §4
# [31] = system: Escherichia coli; experiment: Downregulation of tsh gene expression in Escherichia coli at 50 umol/L after 8 hrs by semi-quantitative RT-PCR analysis relative to control; format: functional, organism-based; summary of the method: as §4
# [32] = system: Escherichia coli; experiment: Downregulation of IroD gene expression in Escherichia coli at 50 umol/L after 8 hrs by semi-quantitative RT-PCR analysis relative to control; format: functional, organism-based; summary of the method: as §4
# [33] = system: Staphylococcus aureus; experiment: Downregulation of hla gene expression in Staphylococcus aureus at 50 umol/L after 8 hrs by real-time RT-PCR analysis relative to control; format: functional, organism-based; summary of the method: as §3
# [34] = system: Staphylococcus aureus; experiment: Downregulation of hla gene expression in Staphylococcus aureus at 50 umol/L after 8 hrs by semi-quantitative RT-PCR analysis relative to control; format: functional, organism-based; summary of the method: as §3
smiles,measurement,setting,value
O=C(COc1ccc(Cl)cc1)N/N=C/c1ccc(OCc2ccccc2)c(OCc2ccccc2)c1,inhibition of growth at 100 µM,[1],17.6%
same,inhibition of growth at 100 µM,[2],6.21%
same,inhibition of growth at 100 µM,[3],99.5%
same,MBC,[4],1.4 µM
same,Activity,[5],Active
same,Activity,[6],Active
same,Activity,[7],Active
same,Activity,[8],Active
same,fold change (FC),[9],2
same,fold change (FC),[10],2
CC(C)(C)c1cc(/C=N/NC(=O)c2ccncc2)c(O)c(C(C)(C)C)c1,inhibition of growth at 100 µM,[1],13.4%
same,inhibition of growth at 100 µM,[3],95.5%
same,MBC,[4],3.1 µM
same,Activity,[5],Active
same,Activity,[6],Active
same,fold change (FC),[9],2
same,fold change (FC),[10],2
same,Activity,[11],Active
same,Activity,[12],Active
O=C(COc1ccc(Cl)cc1)N/N=C/c1cc([N+](=O)[O-])ccc1O,inhibition of growth at 100 µM,[2],96.4%
same,inhibition of growth at 100 µM,[3],1.39%
same,MBC,[13],2.8 µM
same,Activity,[14],Active
same,Activity,[15],Active
same,Activity,[16],Active
same,Activity,[17],Active
same,Activity,[18],Active
same,Activity,[19],Active
same,Activity,[20],Active
same,Activity,[21],Active
same,Activity,[22],Active
same,Activity,[23],Active
O=C(COc1ccc(Cl)cc1)N/N=C/c1cc(Br)ccc1O,inhibition of growth at 100 µM,[1],73.2%
same,inhibition of growth at 100 µM,[2],15.9%
same,MBC,[24],18.4 µM
same,Activity,[25],Active
same,Activity,[26],Active
same,Activity,[27],Active
same,Activity,[28],Active
same,Activity,[29],Active
same,Activity,[30],Active
same,Activity,[31],Active
same,Activity,[32],Active
CC(C)(C)c1cc(/C=N/NC(=O)c2ccccc2O)c(O)c(C(C)(C)C)c1,inhibition of growth at 100 µM,[1],13.9%
same,inhibition of growth at 100 µM,[3],70.9%
same,MBC,[4],19 µM
same,Activity,[33],Active
same,Activity,[34],Active
same,Activity,[7],Active
same,Activity,[8],Active
same,fold change (FC),[9],2
same,fold change (FC),[10],2
same,Activity,[11],Active
same,Activity,[12],Active
O=C(N/N=C/c1cc([N+](=O)[O-])ccc1O)c1ccncc1,inhibition of growth at 100 µM,[1],41.8%
O=C(N/N=C/c1ccccc1O)c1ccncc1 [SALINAZID],inhibition of growth at 100 µM,[1],6.81%
CN[C@@H]1[C@H](O[C@H]2[C@H](O[C@H]3[C@H](O)[C@@H](O)[C@H](N=C(N)N)[C@@H](O)[C@@H]3N=C(N)N)O[C@@H](C)[C@]2(O)C=O)O[C@@H](CO)[C@H](O)[C@H]1O [STREPTOMYCIN],inhibition of growth at 100 µM,[2],94.1%
same,inhibition of growth at 100 µM,[3],97%
same,MBC,[13],2.1 µM
same,MBC,[4],1.3 µM
CC(C)(C)c1cc(/C=N/NC(=O)COc2ccc(Cl)cc2)c(O)c(C(C)(C)C)c1,inhibition of growth at 100 µM,[1],10.5%
same,inhibition of growth at 100 µM,[2],19.7%
O=C(COc1ccc(Cl)cc1)N/N=C/c1cc(Cl)ccc1O,inhibition of growth at 100 µM,[1],3.08%
same,inhibition of growth at 100 µM,[2],83.2%
same,MBC,[13],10.8 µM
same,Activity,[14],Active
same,Activity,[15],Active
same,Activity,[16],Active
same,Activity,[17],Active
same,Activity,[18],Active
same,Activity,[19],Active
same,Activity,[20],Active
same,Activity,[21],Active
same,Activity,[22],Active
same,Activity,[23],Active
